Measurements reported in ChEMBL document CHEMBL4376883, “Discovery and Optimization of Small Molecules Targeting the Protein-Protein Interaction of Heat Shock Protein 90 (Hsp90) and Cell Division Cycle 37 as Orally Active Inhibitors for the Treatment of Colorectal Cancer” (J Med Chem, 2020).
Each block holds one compound with its values, some of them ahead of it. The source made the active and inactive calls. The calls are words filed in the database; no cut-off is given here.

Assays:
[1] = target: Heat shock protein HSP 90-alpha (Homo sapiens, UniProt P07900); test: Binding affinity to recombinant human full-length HSP90alpha by surface plasmon resonance analysis
[2] = target: T1, Heat shock protein HSP 90-beta/Hsp90 co-chaperone Cdc37 (Homo sapiens) (UniProt P08238+Q16543); test: Inhibition of HSP90-CDC37 protein-protein interaction in human HCT116 cells measured after 12 hrs by coimmunoprecipitation-based Western blot assay; assay type: cell-based
Summary of the method: (§1)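 HCT116 cells grown to ~90% confluence in 10 cm dishes, exposed to compound or DMSO for 12 h, then washed with ice-cold PBS and lysed in RIPA buffer (50 mM Tris, 150 mM NaCl, 1% NP-40, protease inhibitors, pH 7.4) for 1 h on ice. Hsp90 was immunoprecipitated with protein A/G magnetic beads over 3 h. Western blots probed Hsp90, Cdc37 and CDK4.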

[3] = tested on: Heat shock protein HSP 90-alpha (Homo sapiens), P07900 [R46A]; test: Binding affinity to recombinant […] HSP90 R46A mutant N-terminal domain (9 to 236 residues) (unknown origin) expressed in Escherichia coli BL21 (DE3) at 200 uM by NMR spectra analysis
[4] = tested on: HCT-116; test: Antitumor activity against human HCT116 cells xenografted in BALB/c mouse assessed as reduction in tumor cells at 40 to 80 mg/kg, po administered once daily for 21 days measured post-last dose by H and E staining-based imaging analysis; assay type: functional, organism-based
Summary of the method: (§2)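 1×10^7 HCT116 cells mixed 3:1 with Matrigel were injected into the flanks of 6-week-old BALB/c nude mice, which were randomised into groups. Dosing started at mean tumour volume 125 mm³: daily oral gavage for 21 days in 0.9% saline with 5% DMSO at 40 or 80 mg/kg. Tumour volume measured daily by calipers (length×width²/2); n = 6. Tumours fixed in 4% formaldehyde, paraffin-embedded, 4 µm H&E sections.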

[5] = target: T2, Heat shock protein HSP90 (Homo sapiens, UniProt P07900+P08238); test: Binding affinity to HSP90 in human HCT116 cells assessed as change in melting temperature measured after 12 hrs by CETSA; assay type: cell-based
Summary of the method: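 HCT116 cells near 90% confluence were treated 12 h with 20 µM compound or DMSO, then washed and resuspended in PBS. Aliquots heated 3 min at 37–75 °C, freeze-thawed three times in liquid nitrogen and centrifuged. Hsp90 detected by Western blot with β-actin reference; Tm taken from band grey levels. Three independent experiments.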

[6] = target: T2, Heat shock protein HSP90; test: Binding affinity to recombinant […] HSP90 N-terminal domain (9 to 236 residues) (unknown origin) expressed in Escherichia coli BL21 (DE3) assessed as change in melting temperature by SYPRO dye based thermal shift assay
Summary of the method: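 Hsp90 N-terminal domain (10 µM) mixed with compound at 200, 100, 50 or 10 µM in 1× PBS, pH 8.0, with 6× SYPRO Orange. Heated from room temperature to 99 °C at 1 °C/min; fluorescence read at 492 nm excitation and 610 nm emission.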

[7] = tested on: Mus musculus; test: In vivo inhibition of HSP90-CDC37 protein-protein interaction in human HCT116 cells xenografted BALB/c mouse assessed as reduction in CDK4 level at 40 to 80 mg/kg, po administered once daily for 21 days measured post-last dose by immunohistochemical analysis; assay type: functional, organism-based
Summary of the method: (§3)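 Tumours from the 21-day daily oral xenograft study (40 or 80 mg/kg) were formalin-fixed and cut into 4 µm paraffin sections. Peroxidase quenched with 3% H₂O₂; antigen retrieval by boiling in 10 mM citrate, pH 6.0. Blocked with 3% BSA; anti-CDK4 at 4 °C overnight; secondary 20 min at 37 °C. DAB detection, haematoxylin counterstain, viewed at 200×.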

[8] = target: T2, Heat shock protein HSP90; test: Binding affinity to recombinant […] HSP90 N-terminal domain (9 to 236 residues) (unknown origin) expressed in Escherichia coli BL21 (DE3) at 200 uM by NMR spectra analysis
[9] = target: T2, Heat shock protein HSP90; test: Binding affinity to recombinant […] HSP90 N-terminal domain (9 to 236 residues) (unknown origin) expressed in Escherichia coli BL21 (DE3) at 100 uM by STD NMR spectra analysis
Summary of the method: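 STD NMR: 100 µM compound with 5 µM Hsp90 in 20 mM sodium phosphate, 150 mM NaCl, 5% DMSO, pH 7.4. Three independent experiments.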

[10] = tested on: Heat shock protein HSP 90-alpha (Homo sapiens), P07900 [Q133A]; test: Binding affinity to recombinant […] HSP90 Q133A mutant N-terminal domain (9 to 236 residues) (unknown origin) expressed in Escherichia coli BL21 (DE3) at 200 uM by NMR spectra analysis
[11] = target: T1, Heat shock protein HSP 90-beta/Hsp90 co-chaperone Cdc37 (Homo sapiens); test: Inhibition of HSP90-CDC37 protein-protein interaction in human HCT116 cells assessed as reduction in CDK4 expression up to 10 uM measured after 12 hrs by coimmunoprecipitation-based Western blot assay; assay type: cell-based; summary of the method: as §1
[12] = target: T1, Heat shock protein HSP 90-beta/Hsp90 co-chaperone Cdc37 (Homo sapiens); test: Inhibition of His-tagged HSP90/GST-tagged Cdc37 (unknown origin) protein-protein interaction at 100 uM measured after 1 hr by HTRF assay relative to control; assay type: protein-complex assay
Summary of the method: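 His-Hsp90 and GST-Cdc37 were premixed at a final 80 nM in PBS with 200 mM KF, pH 7.4. Compound was added and the mix incubated 1 h at 37 °C, then read by HTRF. Inhibition rate was taken at 100 μM compound.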

[13] = tested on: Heat shock protein HSP 90-alpha (Homo sapiens), P07900 [E47A]; test: Binding affinity to recombinant […] HSP90 E47A mutant N-terminal domain (9 to 236 residues) (unknown origin) expressed in Escherichia coli BL21 (DE3) at 200 uM by NMR spectra analysis
[14] = tested on: HCT-116; test: Antitumor activity against human HCT116 cells xenografted in po dosed BALB/c mouse assessed as tumor growth inhibition administered once daily for 21 days; assay type: functional, organism-based; summary of the method: as §2
[15] = tested on: HCT-116; test: Antitumor activity against human HCT116 cells xenografted in BALB/c mouse assessed as reduction in tumor cells at 40 mg/kg, po administered once daily for 21 days measured post-last dose by H and E staining-based imaging analysis; assay type: functional, organism-based; summary of the method: as §2
[16] = tested on: Mus musculus; test: In vivo inhibition of HSP90-CDC37 protein-protein interaction in human HCT116 cells xenografted BALB/c mouse assessed as reduction in CDK4 level at 40 mg/kg, po administered once daily for 21 days measured post-last dose by immunohistochemical analysis; assay type: functional, organism-based; summary of the method: as §3
[17] = target: T2, Heat shock protein HSP90; test: Binding affinity to recombinant full-length 15N-labelled HSP90 N-terminal domain (9 to 236 residues) (unknown origin) expressed in Escherichia coli BL21 (DE3) at 250 to 500 uM by 15N 1H HSQC spectra analysis
[18] = tested on: Mus musculus; test: In vivo inhibition of HSP90-CDC37 protein-protein interaction in human HCT116 cells xenografted BALB/c mouse assessed as reduction in CDK4 level at 80 mg/kg, po administered once daily for 21 days measured post-last dose by immunohistochemical analysis; assay type: functional, organism-based; summary of the method: as §3
[19] = tested on: HCT-116; test: Antitumor activity against human HCT116 cells xenografted in BALB/c mouse assessed as reduction in tumor cells at 80 mg/kg, po administered once daily for 21 days measured post-last dose by H and E staining-based imaging analysis; assay type: functional, organism-based; summary of the method: as §2
[20] = tested on: HCT-116; test: Antitumor activity against human HCT116 cells xenografted in BALB/c mouse assessed as tumor growth inhibition at 40 mg/kg, po administered once daily for 21 days; assay type: functional, organism-based; summary of the method: as §2

Kd [1]: 4.98 µM
SMILES: Cc1cc(C)n(-c2nc(NN)nc(Nc3ccc(Cl)c(C(F)(F)F)c3)n2)n1

SMILES: Cc1cc(C)c(S(=O)(=O)N(CC(=O)O)c2ccc(Nc3ccnc(N4CCNCC4)n3)cc2)c(C)c1
inhibition [2]: Dose-dependent effect
Activity [3]: Active
Activity [4]: Active
ΔTm [5]: 6.39 °C
ΔTm [6]: 4.75 °C
inhibition [7]: Active
Activity [8]: Active
Activity [9]: Active
Activity [10]: Active
inhibition [11]: Active
inhibition [12]: 97.4%
Activity [13]: inactive
TGI [14]: Dose-dependent effect

SMILES: Cc1cc(C)c(S(=O)(=O)N(CC(=O)O)c2ccc(Nc3ccnc(N4CCCC4)n3)cc2)c(C)c1
Activity [15]: inactive
inhibition [16]: inactive
Activity [17]: Active
ΔTm [6]: 2.13 °C
Activity [8]: Active
Activity [9]: Active
inhibition [18]: Active
Activity [19]: Active
TGI [20]: inactive
inhibition [12]: 72.6%
